One block for each molecule: values may come before it. The source made the active and inactive calls. The rule behind the calls is not given here.
Tests used:
[1] = biological target: T1, Cysteine protease ATG4B (Homo sapiens) (UniProt Q9Y4P1); assay: Inhibition of human recombinant GST-tagged Atg4B expressed in Escherichia coli at 4 mM preincubated for 15 mins followed by LC3B-GST substrate addition after 6 mins by SDS-PAGE assay
T1 sequence (whole entry): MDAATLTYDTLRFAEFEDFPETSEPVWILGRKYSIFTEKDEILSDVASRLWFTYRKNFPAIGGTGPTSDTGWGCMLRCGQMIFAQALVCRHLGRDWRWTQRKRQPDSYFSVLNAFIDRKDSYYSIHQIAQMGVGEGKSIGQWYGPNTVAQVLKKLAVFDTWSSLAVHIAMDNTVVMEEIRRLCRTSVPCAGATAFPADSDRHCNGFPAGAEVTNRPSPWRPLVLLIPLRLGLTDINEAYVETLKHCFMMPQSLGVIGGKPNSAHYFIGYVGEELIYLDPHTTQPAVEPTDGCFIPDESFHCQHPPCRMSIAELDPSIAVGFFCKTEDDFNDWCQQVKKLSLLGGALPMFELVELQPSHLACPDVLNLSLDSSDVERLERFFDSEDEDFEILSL
Procedure, shortened: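 Recombinant human Atg4B (E. coli-expressed) at 0.625 ng/µL, preincubated 15 min with inhibitor. Then LC3B-GST (0.4 µg/µL) added in Tris-HCl buffer and incubated 6 min. Products resolved by SDS-PAGE and stained with Oriole. % uncleaved substrate derived by densitometry as OD(LC3B-GST)/(sum of all bands). Single representative experiment.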

[2] = biological target: T1, Cysteine protease ATG4B (Homo sapiens); assay: Inhibition of human recombinant GST-tagged Atg4B expressed in Escherichia coli at 40 mM using LC3B-GST as substrate measured after 6 mins by SDS-PAGE assay
Procedure, shortened: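 Recombinant human Atg4B (E. coli) at 0.625 ng/µL, with inhibitor dilutions of 0–40 mM, either preincubated 15 min or not preincubated. LC3B-GST (0.4 µg/µL) added in Tris-HCl buffer for 6 min. SDS-PAGE separation and Oriole staining followed. % uncleaved fusion protein derived from band optical densities. Single representative experiment.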

Cysteine protease ATG4B [3] = biological target: T2, Cysteine protease ATG4B (Homo sapiens, UniProt Q9Y4P1); assay: Inhibition of Atg4B (unknown origin) using YFP-LC3B-EmGFP as substrate after 40 mins by FRET-based assay
T2 sequence (Q9Y4P1 whole entry): T1 sequence (whole entry)

[4] = biological target: T1, Cysteine protease ATG4B (Homo sapiens); assay: Inhibition of human recombinant GST-tagged Atg4B expressed in Escherichia coli at 5 mM preincubated for 15 mins followed by LC3B-GST substrate addition after 6 mins by SDS-PAGE assay
Procedure, shortened: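 Enzyme (0.625 ng/µL Atg4B, Tris-HCl buffer) was preincubated with inhibitor for 15 min before [LC3B-GST] (0.4 µg/µL) was added for 6 min. Samples were separated by SDS-PAGE and stained with Oriole. Densitometric optical densities of intact fusion protein, GST and LC3B gave percent uncleaved substrate.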

[5] = biological target: T1, Cysteine protease ATG4B (Homo sapiens); assay: Inhibition of human recombinant GST-tagged Atg4B expressed in Escherichia coli at 20 mM using LC3B-GST as substrate measured after 6 mins by SDS-PAGE assay
Procedure, shortened: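 Atg4B at 0.625 ng/µL in Tris-HCl was mixed with inhibitor without preincubation. [LC3B-GST] at 0.4 µg/µL was then added for 6 min. Products were resolved by SDS-PAGE and stained with Oriole fluorescent gel stain. Percent uncleaved substrate was taken by densitometry as OD(LC3B-GST)/[OD(LC3B-GST)+OD(GST)+OD(LC3B)]×100.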

[6] = biological target: T1, Cysteine protease ATG4B (Homo sapiens); assay: Inhibition of human recombinant GST-tagged Atg4B expressed in Escherichia coli at 4 mM using LC3B-GST as substrate preincubated up to 20 mins followed by substrate addition measured after 6 mins by SDS-PAGE assay
Cysteine protease ATG4B [7] = biological target: T2, Cysteine protease ATG4B; assay: Inhibition of wild type recombinant Atg4B (unknown origin) expressed in Escherichia coli BL21 DE3 using N-terminal His6-tagged LC3B-PLA2 as substrate after 60 mins by NBD-C6-HPC dye-based fluorescence assay
Cysteine protease ATG4B [8] = biological target: T2, Cysteine protease ATG4B; assay: Inhibition of human recombinant GST-tagged Atg4B expressed in Escherichia coli using LC3B-GST as substrate after 6 mins by SDS-PAGE assay
[9] = biological target: T1, Cysteine protease ATG4B (Homo sapiens); assay: Inhibition of human recombinant GST-tagged Atg4B expressed in Escherichia coli after 2 to 20 hrs by fluorescence assay
Procedure, shortened: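 Fluorogenic peptides of 8, 10, 12 or 16 residues matching pro-LC3B Glu105–Gly120 (N-terminal to scissile Gly120), each C-terminally capped with an aminocarboxycoumarin (ACC) tag. Cleavage by Atg4B at about 20 nM was followed by fluorescence release for up to 20 h.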

SMILES: NC(=O)CI
inhibition [1]: Active
inhibition [2]: Active

SMILES: Cc1cc(O)c2c(=O)c3c(O)cc(O)c4c5c(O)cc(O)c6c(=O)c7c(O)cc(C)c8c1c2c(c34)c(c78)c65 [HYPERICIN]
IC50 (Cysteine protease ATG4B [3]): 57 µM

inhibition [4]: Active
inhibition [5]: Active
inhibition [6]: Active
SMILES: CCN1C(=O)C=CC1=O

IC50 (Cysteine protease ATG4B [3]): 0.63 µM
SMILES: O=C(N[C@@H](Cc1ccccc1)C(=O)CCl)OCc1ccccc1

IC50 (Cysteine protease ATG4B [7]): 2.3 µM
SMILES: O=C(O)c1cc(O)c(=O)c2c(O)c(O)ccc2c1 [7-DESHYDROXYPYROGALLIN-4-CARBOXYLIC ACID]

IC50 (Cysteine protease ATG4B [8]): 38 to 45 µM
IC50 (Cysteine protease ATG4B [3]): 1.3 µM
SMILES: O=C(O)C1=CC(=C(c2ccc(O)c(C(=O)O)c2)c2ccc(O)c(C(=O)O)c2)C=CC1=O [AURINTRICARBOXYLIC ACID]

inhibition [9]: Active
SMILES: Cc1sc2nc(C3CCCCC3)nc(SCC(=O)N3CC(=O)Nc4ccccc43)c2c1C

IC50 (Cysteine protease ATG4B [7]): 5.5 µM
inhibition [9]: Active
SMILES: O=c1oc2c(O)c(O)cc3c(=O)oc4c(O)c(O)cc1c4c23 [ELLAGIC ACID]

From ChEMBL document CHEMBL3870318, “Inhibitor screening and enzymatic activity determination for autophagy target Atg4B using a gel electrophoresis-based assay” (Eur J Med Chem, 2016)
